Test results published in publication PMC6024207 (Chemical Science, 2016).

Tests used:
bovine SOD1 = experiment: Inhibition of bovine SOD1 activity in pH 7.4 buffer; assay type: biochemical; settings: 1 μM SOD1, 5 μM compound, 60 min, 37 °C, 1% DMSO
Method in brief: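 Bovine SOD1 (1 μM) was preincubated 60 min at 37 °C with 5 μM test compound in pH 7.4 buffer containing 1% DMSO. Activity was then measured with a SOD1-specific superoxide dismutase assay kit. Control was the same buffer with 1% DMSO. n ≥ 3, each condition in duplicate; results are mean ± SD.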

CcO [1] = experiment: CcO activity in treated HeLa cells; assay type: cell-based, human; settings: HeLa cells treated 24 h with 50 μM, then lysed
Method in brief: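 HeLa cells were treated 24 h with 50 μM test compound and lysed. Ferrocytochrome c (cytochrome c reduced with dithiothreitol) was added, and the absorbance change at 550 nm was followed, using a reduced–oxidized extinction difference of 21.84. One unit oxidizes […] at pH 7.4, 25 °C. Control was a blank containing 1% DMSO. Results are mean ± SD of at least three experiments in duplicate.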

CcO [2] = experiment: CcO activity in lysates of untreated HeLa cells; assay type: biochemical, human; settings: incubation for 30 min with 50 μM
Method in brief: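 Untreated HeLa cells were lysed, and lysates were incubated 30 min with 50 μM test compound. CcO activity was then read with a human CcO ELISA kit. Control was a blank containing 1% DMSO. Results are mean ± SD of at least three experiments, each condition in duplicate.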

tyrosinase from potato = experiment: Tyrosinase activity; assay type: biochemical; settings: 50 μM, incubation for 0–20 min
Method in brief: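 Tyrosinase was isolated and purified from potato. The enzyme extract was preincubated at 30 °C in 0.05 M phosphate buffer pH 6.8 containing 50 μM test compound. L-DOPA was added from a 5 mM solution. DOPAchrome formation was followed at 475 nm over time (ε = 3600), and the initial rate gave activity. Control was a blank with 1% DMSO.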

SMILES | SOD1 activity, % of the control (bovine SOD1) [%] | CcO activity relative to control (CcO [1]) | CcO activity in lysates of untreated cells (CcO [2]) | reduction in tyrosinase activity relative to the control (tyrosinase from potato)
CCN(CC)C(=S)S [DDC, diethyldithiocarbamate] | > 60 | – | – | –
[N-]=[N+]=[N-].[Na+] [NaN3] | – | complete inactivation of CcO | complete inactivation of CcO | –
[SH-].[SH-].[S]=[Mo]=[S] [TM, tetrathiomolybdate] | – | reduced to half of that of the control | partial | complete inactivation of the enzyme
